# Experimental data reported in ChEMBL document CHEMBL1177857, “Functionalized aurones as inducers of NAD(P)H:quinone oxidoreductase 1 that activate AhR/XRE and Nrf2/ARE signaling pathways: synthesis, evaluation and SAR” (Eur J Med Chem, 2010).
# What was measured:
# [1] = Cytotoxicity against mouse Hepa-1c1c7 cells assessed as cell survival at 25 uM after 48 hrs by MTT assay; assay type: cell-based; settings: read-out: Activity
# Method in brief: (§1)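 MTT (0.5 mg/ml) added for 3 h at 37 °C, formazan dissolved in DMSO and read at 590 nm. Survival (%) = (A treated − A blank)/(A untreated − A blank) × 100.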
# [2] = Cytotoxicity against mouse Hepa-1c1c7 cells assessed as cell survival at 5 uM after 48 hrs by MTT assay; assay type: cell-based; settings: read-out: Activity; method in brief: as §1
# [3] = Induction of NQO1 activity in mouse Hepa-1c1c7 cells at 5 uM after 48 hrs relative to control
# [4] = Induction of NQO1 activity in mouse Hepa-1c1c7 cells at 25 uM after 48 hrs relative to control
compound,measurement,setting,value
COc1cc(OC)c2c(c1)O/C(=C\c1ccc(C#N)cc1)C2=O,"viability at 48 h, 25 µM",[1],95%
same,"viability at 48 h, 5 µM",[2],91%
same,fold change (FC),[3],1.36
same,fold change (FC),[4],1.37
COc1cccc(/C=C2\Oc3cc(O)ccc3C2=O)c1,"viability at 48 h, 25 µM",[1],84%
same,"viability at 48 h, 5 µM",[2],85%
same,fold change (FC),[3],1.22
same,fold change (FC),[4],1.01
O=C1/C(=C/c2cccc(Cl)c2)Oc2cc(O)cc(O)c21,"viability at 48 h, 25 µM",[1],86%
same,"viability at 48 h, 5 µM",[2],96%
same,fold change (FC),[3],1.45
same,fold change (FC),[4],1.71
COc1cc(OC)c2c(c1)O/C(=C\c1ccc(O)cc1)C2=O,"viability at 48 h, 25 µM",[1],89%
same,"viability at 48 h, 5 µM",[2],94%
same,fold change (FC),[3],1.18
same,fold change (FC),[4],1.29
COc1cc(OC)c2c(c1)O/C(=C\c1cnc3ccccc3c1)C2=O,"viability at 48 h, 25 µM",[1],97%
same,"viability at 48 h, 5 µM",[2],93%
same,fold change (FC),[3],1.79
same,fold change (FC),[4],1.5
COc1cc(/C=C2\Oc3cc(O)cc(O)c3C2=O)cc(OC)c1OC,"viability at 48 h, 25 µM",[1],94%
same,"viability at 48 h, 5 µM",[2],99%
same,fold change (FC),[3],1.47
same,fold change (FC),[4],1.6
COc1ccccc1/C=C1\Oc2cc(O)ccc2C1=O,"viability at 48 h, 25 µM",[1],96%
same,"viability at 48 h, 5 µM",[2],95%
same,fold change (FC),[3],0.46
same,fold change (FC),[4],0.61
COc1cc(OC)c2c(c1)O/C(=C\c1ccc(N(C)C)cc1)C2=O,"viability at 48 h, 25 µM",[1],98%
same,"viability at 48 h, 5 µM",[2],101%
same,fold change (FC),[3],1.16
same,fold change (FC),[4],0.96
COc1cc(OC)c2c(c1)OC(=O)/C2=C\c1ccccc1O,"viability at 48 h, 25 µM",[1],89%
same,"viability at 48 h, 5 µM",[2],121%
same,fold change (FC),[3],1.49
same,fold change (FC),[4],1.1
"COc1ccc(/C=C2\Oc3cc(OC)cc(OC)c3C2=O)cc1 [4,4',6-TRIMETHOXY-AURONE]","viability at 48 h, 25 µM",[1],87%
same,"viability at 48 h, 5 µM",[2],93%
same,fold change (FC),[3],1.06
same,fold change (FC),[4],0.91
COc1cccc(/C=C2\Oc3cc(OC)cc(OC)c3C2=O)c1,"viability at 48 h, 25 µM",[1],103%
same,"viability at 48 h, 5 µM",[2],100%
same,fold change (FC),[3],0.91
same,fold change (FC),[4],1.59
N#Cc1ccc(/C=C2\Oc3cc(O)cc(O)c3C2=O)cc1,"viability at 48 h, 25 µM",[1],102%
same,"viability at 48 h, 5 µM",[2],115%
same,fold change (FC),[3],1.14
same,fold change (FC),[4],1.35
COc1ccc(/C=C2\Oc3cc(O)cc(O)c3C2=O)cc1,"viability at 48 h, 25 µM",[1],114%
same,"viability at 48 h, 5 µM",[2],109%
same,fold change (FC),[3],1.15
same,fold change (FC),[4],0.82
COc1cc(OC)c2c(c1)O/C(=C\c1ccc([N+](=O)[O-])cc1)C2=O,"viability at 48 h, 25 µM",[1],88%
same,"viability at 48 h, 5 µM",[2],88%
same,fold change (FC),[3],1.61
same,fold change (FC),[4],1.6
COc1cc(OC)c2c(c1)O/C(=C\c1ccc(C)cc1)C2=O,"viability at 48 h, 25 µM",[1],93%
same,"viability at 48 h, 5 µM",[2],89%
same,fold change (FC),[3],1.34
same,fold change (FC),[4],1.34
Cc1ccc(/C=C2\Oc3cc(O)ccc3C2=O)cc1,"viability at 48 h, 25 µM",[1],100%
same,"viability at 48 h, 5 µM",[2],98%
same,fold change (FC),[3],1.59
same,fold change (FC),[4],0.9
COc1ccc(/C=C2\C(=O)Oc3ccc(O)cc32)cc1,"viability at 48 h, 25 µM",[1],118%
same,"viability at 48 h, 5 µM",[2],110%
same,fold change (FC),[3],1.35
same,fold change (FC),[4],1.71
COc1cc(OC)c2c(c1)OC(Cc1ccccc1)C2=O (configuration not stated),"viability at 48 h, 5 µM",[2],95%
same,fold change (FC),[3],1.46
COc1ccc(/C=C2\Oc3cc(O)ccc3C2=O)cc1,"viability at 48 h, 25 µM",[1],95%
same,"viability at 48 h, 5 µM",[2],91%
same,fold change (FC),[3],1.19
same,fold change (FC),[4],1.5
Cc1ccc(/C=C2\Oc3ccc(O)cc3C2=O)cc1,fold change (FC),[3],1.14
same,fold change (FC),[4],1.36
COc1cc(OC)c2c(c1)O/C(=C\c1ccc(C(F)(F)F)cc1)C2=O,"viability at 48 h, 25 µM",[1],93%
same,"viability at 48 h, 5 µM",[2],90%
same,fold change (FC),[3],1.08
same,fold change (FC),[4],0.83
O=C1/C(=C/c2cccc(O)c2)Oc2ccc(O)cc21,"viability at 48 h, 25 µM",[1],89%
same,"viability at 48 h, 5 µM",[2],98%
same,fold change (FC),[3],1.29
same,fold change (FC),[4],1.66
COc1cccc(/C=C2\Oc3ccc(O)cc3C2=O)c1,"viability at 48 h, 25 µM",[1],110%
same,"viability at 48 h, 5 µM",[2],104%
same,fold change (FC),[3],1.19
same,fold change (FC),[4],1.18
O=C1/C(=C/c2cccc(O)c2)Oc2cc(O)cc(O)c21,"viability at 48 h, 25 µM",[1],106%
same,"viability at 48 h, 5 µM",[2],111%
same,fold change (FC),[3],1.6
same,fold change (FC),[4],1.58
O=C1/C(=C/c2ccc(O)cc2)Oc2cc(O)ccc21,"viability at 48 h, 25 µM",[1],98%
same,"viability at 48 h, 5 µM",[2],100%
O=C1Oc2ccc(O)cc2/C1=C/c1ccccc1,"viability at 48 h, 25 µM",[1],94%
same,"viability at 48 h, 5 µM",[2],89%
same,fold change (FC),[3],1.15
same,fold change (FC),[4],1.37
COc1cc(OC)c2c(c1)O/C(=C\c1ccc(O)cc1O)C2=O,"viability at 48 h, 5 µM",[2],51%
same,fold change (FC),[3],1.03
same,fold change (FC),[4],1.4
COc1cc(OC)c2c(c1)O/C(=C\c1ccccc1C)C2=O,"viability at 48 h, 25 µM",[1],87%
same,"viability at 48 h, 5 µM",[2],91%
same,fold change (FC),[3],1.79
same,fold change (FC),[4],1.42
COc1ccccc1/C=C1\Oc2cc(O)cc(O)c2C1=O,"viability at 48 h, 25 µM",[1],100%
same,"viability at 48 h, 5 µM",[2],103%
same,fold change (FC),[3],1.48
same,fold change (FC),[4],1.52
COc1cc(OC)c2c(c1)O/C(=C\c1cccnc1)C2=O,"viability at 48 h, 25 µM",[1],98%
same,"viability at 48 h, 5 µM",[2],94%
same,fold change (FC),[3],1.8
same,fold change (FC),[4],1.9
O=C1/C(=C/c2ccccc2)Oc2cc(O)ccc21,"viability at 48 h, 25 µM",[1],110%
same,"viability at 48 h, 5 µM",[2],115%
same,fold change (FC),[3],1.14
same,fold change (FC),[4],1.85
O=C1Oc2ccc(O)cc2/C1=C/c1ccc(F)cc1,"viability at 48 h, 25 µM",[1],121%
same,"viability at 48 h, 5 µM",[2],101%
same,fold change (FC),[3],1.2
same,fold change (FC),[4],1.23
O=C1/C(=C/c2ccccc2Cl)Oc2cc(O)ccc21,"viability at 48 h, 25 µM",[1],117%
same,"viability at 48 h, 5 µM",[2],120%
same,fold change (FC),[3],1.02
same,fold change (FC),[4],1.3
O=C1Oc2ccc(O)cc2/C1=C/c1ccccc1Cl,"viability at 48 h, 25 µM",[1],87%
same,"viability at 48 h, 5 µM",[2],93%
same,fold change (FC),[3],1.02
same,fold change (FC),[4],1.3
O=C1/C(=C/c2ccc(O)cc2)Oc2ccc(O)cc21,fold change (FC),[3],1.22
same,fold change (FC),[4],0.94
O=C1Oc2ccc(O)cc2/C1=C/c1ccccc1F,"viability at 48 h, 25 µM",[1],114%
same,"viability at 48 h, 5 µM",[2],102%
same,fold change (FC),[3],1.05
same,fold change (FC),[4],1.34
O=C1/C(=C/c2ccccc2Cl)Oc2ccccc21,"viability at 48 h, 25 µM",[1],98%
same,"viability at 48 h, 5 µM",[2],111%
same,fold change (FC),[3],0.92
same,fold change (FC),[4],1.17
O=C1/C(=C/c2ccccc2)Oc2ccc(O)cc21,fold change (FC),[3],2.28
COc1cc(OC)c2c(c1)OC(=O)/C2=C\c1ccc(Cl)cc1,"viability at 48 h, 25 µM",[1],110%
same,"viability at 48 h, 5 µM",[2],115%
same,fold change (FC),[3],1.42
same,fold change (FC),[4],1.9
COc1cc(OC)c2c(c1)O/C(=C\c1ccc(Cl)cc1)C2=O,"viability at 48 h, 5 µM",[2],93%
same,fold change (FC),[3],2.13
O=C1/C(=C/c2ccccc2Cl)Oc2ccc(O)cc21,"viability at 48 h, 25 µM",[1],94%
same,"viability at 48 h, 5 µM",[2],98%
same,fold change (FC),[3],1.33
same,fold change (FC),[4],1.71
COc1ccc(/C=C2\Oc3ccc(O)cc3C2=O)cc1,fold change (FC),[3],1
same,fold change (FC),[4],1.17
COc1cc(OC)c2c(c1)O/C(=C\c1ccc(N3CCN(C)CC3)cc1)C2=O,"viability at 48 h, 25 µM",[1],89%
same,"viability at 48 h, 5 µM",[2],93%
same,fold change (FC),[3],1.25
same,fold change (FC),[4],1.4
N#Cc1ccc(/C=C2\Oc3ccc(O)cc3C2=O)cc1,fold change (FC),[3],1.3
same,fold change (FC),[4],1.25
O=C1Oc2ccc(O)cc2/C1=C/c1ccc(O)cc1,"viability at 48 h, 25 µM",[1],101%
same,"viability at 48 h, 5 µM",[2],111%
same,fold change (FC),[3],1.3
same,fold change (FC),[4],1.6
O=C1Oc2ccc(O)cc2/C1=C/c1cccc(O)c1,"viability at 48 h, 25 µM",[1],87%
same,"viability at 48 h, 5 µM",[2],95%
same,fold change (FC),[3],1.64
same,fold change (FC),[4],1.83
N#Cc1ccc(/C=C2\Oc3cc(O)ccc3C2=O)cc1,"viability at 48 h, 25 µM",[1],90%
same,"viability at 48 h, 5 µM",[2],94%
same,fold change (FC),[3],1.15
same,fold change (FC),[4],1.31
O=C1/C(=C/c2ccccc2)Oc2cc(O)cc(O)c21,"viability at 48 h, 25 µM",[1],100%
same,"viability at 48 h, 5 µM",[2],110%
same,fold change (FC),[3],1.39
same,fold change (FC),[4],1.3
O=C1Oc2ccc(O)cc2/C1=C/c1cccc(F)c1,"viability at 48 h, 25 µM",[1],120%
same,"viability at 48 h, 5 µM",[2],127%
same,fold change (FC),[3],1.14
same,fold change (FC),[4],1.32
O=C1/C(=C/c2ccc(Cl)cc2)Oc2cc(O)cc(O)c21,"viability at 48 h, 25 µM",[1],96%
same,"viability at 48 h, 5 µM",[2],93%
same,fold change (FC),[3],1.59
same,fold change (FC),[4],1.7
Cc1ccc(/C=C2\Oc3cc(O)cc(O)c3C2=O)cc1,"viability at 48 h, 25 µM",[1],95%
same,"viability at 48 h, 5 µM",[2],103%
same,fold change (FC),[3],1.38
same,fold change (FC),[4],1.49
COc1ccccc1/C=C1\C(=O)Oc2ccc(O)cc21,"viability at 48 h, 25 µM",[1],110%
same,"viability at 48 h, 5 µM",[2],92%
same,fold change (FC),[3],1.01
same,fold change (FC),[4],1.44
O=C1/C(=C/c2ccc(Cl)cc2)Oc2ccc(O)cc21,fold change (FC),[3],1.32
same,fold change (FC),[4],1.18
